Measurements from ChEMBL document CHEMBL2010709, “Pinophilins A and B, inhibitors of mammalian A-, B-, and Y-family DNA polymerases and human cancer cell proliferation” (J Nat Prod, 2012).

How the values were obtained:
DNA polymerase lambda = biological target: T1, DNA polymerase lambda (Homo sapiens, UniProt Q9UGP5); test: Inhibition of human recombinant His-tagged DNA polymerase lambda expressed in Escherichia coli assessed as inhibition of incorporation of dTTP into poly(dA)/oligo(dT)18 after 60 mins
T1 sequence (Q9UGP5 whole entry): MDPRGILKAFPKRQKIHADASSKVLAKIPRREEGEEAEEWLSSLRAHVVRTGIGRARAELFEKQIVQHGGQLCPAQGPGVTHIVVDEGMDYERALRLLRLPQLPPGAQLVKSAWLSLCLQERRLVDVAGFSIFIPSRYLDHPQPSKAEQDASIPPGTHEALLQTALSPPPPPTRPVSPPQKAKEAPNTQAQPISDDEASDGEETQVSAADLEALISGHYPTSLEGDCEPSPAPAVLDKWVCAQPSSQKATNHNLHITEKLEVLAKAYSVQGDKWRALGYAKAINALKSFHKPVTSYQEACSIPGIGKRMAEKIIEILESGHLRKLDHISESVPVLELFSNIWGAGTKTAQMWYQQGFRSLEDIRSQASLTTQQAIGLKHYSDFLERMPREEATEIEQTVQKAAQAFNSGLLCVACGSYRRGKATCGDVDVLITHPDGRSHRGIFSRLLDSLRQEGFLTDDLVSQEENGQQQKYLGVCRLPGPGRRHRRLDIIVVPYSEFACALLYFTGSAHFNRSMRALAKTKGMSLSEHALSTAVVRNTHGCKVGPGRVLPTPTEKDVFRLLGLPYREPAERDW
Outline: (§1)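 Compound in DMSO was sonicated for 30 s, then held with enzyme (0.05 units final) at 0 °C for 10 min in 50 mM Tris-HCl pH 7.5, 1 mM DTT, 50% glycerol, 0.1 mM EDTA. The mixture was added to the standard reaction mix with poly(dA)/oligo(dT)18 (A/T = 2/1) and dTTP, 37 °C, 60 min. Activity was relative to no-inhibitor control; mean ± SE, three independent experiments.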

[1] = biological target: DNA nucleotidylexotransferase (Bos taurus, UniProt P06526); test: Inhibition of calf TdT assessed as inhibition of incorporation of dTTP into oligo(dT)18(3'OH) after 60 mins
Outline: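 Enzyme (0.05 units) was preincubated with compound in DMSO at 0 °C for 10 min in Tris-HCl pH 7.5/DTT/glycerol/EDTA buffer, then reacted at 37 °C for 60 min. Substrates were poly(rA)/oligo(dT)18 (A/T = 2/1) plus dTTP for HIV-1 RT, and oligo(dT)18 (3′-OH) primer plus dTTP for calf thymus TdT. Activity was relative to uninhibited control; mean ± SE of three experiments.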

DNA polymerase iota = biological target: T2, DNA polymerase iota (Mus musculus, UniProt Q6R3M4); test: Inhibition of mouse recombinant C-terminal-His6-tagged DNA polymerase iota assessed as inhibition of incorporation of dTTP into poly(dA)/oligo(dT)18 after 60 mins; outline: as §1
T2 sequence (Q6R3M4 whole entry): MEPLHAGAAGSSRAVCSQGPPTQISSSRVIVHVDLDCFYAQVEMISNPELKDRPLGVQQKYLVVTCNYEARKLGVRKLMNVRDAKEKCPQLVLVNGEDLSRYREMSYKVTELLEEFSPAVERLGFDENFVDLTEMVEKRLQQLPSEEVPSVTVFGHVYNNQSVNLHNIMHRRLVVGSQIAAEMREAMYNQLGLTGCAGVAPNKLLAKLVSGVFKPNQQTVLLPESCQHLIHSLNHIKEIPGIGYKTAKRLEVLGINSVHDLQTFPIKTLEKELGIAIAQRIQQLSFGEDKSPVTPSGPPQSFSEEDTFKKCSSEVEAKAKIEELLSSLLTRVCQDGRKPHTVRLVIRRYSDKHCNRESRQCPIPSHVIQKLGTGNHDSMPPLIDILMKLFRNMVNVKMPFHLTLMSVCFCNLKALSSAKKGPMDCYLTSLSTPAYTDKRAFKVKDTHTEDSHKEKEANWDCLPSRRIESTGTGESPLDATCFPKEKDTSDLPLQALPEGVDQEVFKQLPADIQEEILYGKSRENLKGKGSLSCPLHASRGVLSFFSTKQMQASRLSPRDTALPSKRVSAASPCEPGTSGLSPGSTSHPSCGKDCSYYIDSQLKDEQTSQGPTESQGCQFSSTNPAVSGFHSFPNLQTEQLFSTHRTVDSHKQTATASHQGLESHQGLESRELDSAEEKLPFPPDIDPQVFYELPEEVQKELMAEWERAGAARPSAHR

[2] = Inhibition of cauliflower DNA polymerase alpha assessed as inhibition of incorporation of dTTP into poly(dA)/oligo(dT)18 after 60 mins; parameters: species or system Brassica oleracea var. botrytis; outline: as §1
[3] = Inhibition of Escherichia coli polymerase DNA polymerase 1 klenow fragment assessed as inhibition of incorporation of dTTP into poly(dA)/oligo(dT)18 after 60 mins; outline: as §1
A549 = test: Growth inhibition of human A549 cells after 24 hrs by WST-1 assay; type: functional; details: A549, 24 h
Outline: (§2)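 Cancer cells were grown in McCoy's 5A with 10% FBS and penicillin/streptomycin, 37 °C, 5% CO2. Cells were seeded at 1 × 10^4 per well, cultured 12 h, then given compound (10 mM DMSO stock diluted in medium, 0.5% DMSO) for 24 h. WST-1 was added for 4 h and absorbance read at 450/630 nm. GI50 given as mean ± SE, five independent experiments.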

NUGC-3 = test: Growth inhibition of human NUGC3 cells after 24 hrs by WST-1 assay; type: functional; details: NUGC-3, 24 h; outline: as §2
[4] = Growth inhibition of HUVEC cells after 72 hrs by WST-1 assay; type: cell-based; details: human
Outline: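 Normal cells (HDF, HUVEC) were grown in Eagle's MEM with 4.5 g/L glucose, 10% FCS, 5 mM L-glutamine and penicillin/streptomycin, 37 °C, 5% CO2. Cells were seeded at 1 × 10^4 per well, cultured 12 h, then exposed to compound (0.5% DMSO final) for 72 h. Viability was read by WST-1 at 450/630 nm. GI50 given as mean ± SE of five experiments.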

DNA nucleotidylexotransferase, sequence (P06526 whole entry): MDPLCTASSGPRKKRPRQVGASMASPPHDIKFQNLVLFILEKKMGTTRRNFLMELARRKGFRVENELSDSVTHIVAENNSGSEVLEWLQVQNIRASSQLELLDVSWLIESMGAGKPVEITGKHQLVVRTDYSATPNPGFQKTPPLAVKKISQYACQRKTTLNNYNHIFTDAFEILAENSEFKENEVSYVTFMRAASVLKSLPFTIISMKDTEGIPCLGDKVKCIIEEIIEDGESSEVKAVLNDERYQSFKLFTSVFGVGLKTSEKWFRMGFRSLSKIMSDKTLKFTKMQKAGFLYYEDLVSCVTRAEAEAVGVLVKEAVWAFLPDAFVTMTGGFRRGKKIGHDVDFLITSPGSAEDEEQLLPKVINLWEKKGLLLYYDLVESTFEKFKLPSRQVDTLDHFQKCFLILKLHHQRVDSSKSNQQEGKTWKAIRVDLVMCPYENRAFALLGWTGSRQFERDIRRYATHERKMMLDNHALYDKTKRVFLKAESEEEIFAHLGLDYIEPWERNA

C/C=C/C1=CC2=CC(=O)[C@@](C)(O)[C@@H](OC(=O)c3c(C)cc(O)cc3O)[C@@H]2CO1
IC50 (DNA polymerase lambda): > 200 µM
IC50 [1]: > 200 µM
IC50 (DNA polymerase iota): 63.8 µM
IC50 [2]: > 200 µM
IC50 [3]: > 200 µM
GI50 (A549): 65.7 µM
GI50 (NUGC-3): 66.4 µM
GI50 at 72 h [4]: > 200 µM

Cc1cc(O)cc(O)c1C(=O)O[C@H]1[C@@H]2COC(/C=C/CO)=CC2=CC(=O)[C@@]1(C)O [PINOPHILIN B]
IC50 (DNA polymerase lambda): > 200 µM
IC50 [1]: > 200 µM
IC50 (DNA polymerase iota): 91 µM
IC50 [2]: > 200 µM
IC50 [3]: > 200 µM
GI50 (A549): 93.1 µM
GI50 (NUGC-3): 96.8 µM
GI50 at 72 h [4]: > 200 µM

C/C=C/C1=CC2=CC(=O)[C@@](C)(OC(=O)c3c(C)cc(O)cc3O)[C@@H](O)[C@@H]2CO1 [PINOPHILIN A]
IC50 (DNA polymerase lambda): > 200 µM
IC50 [1]: > 200 µM
IC50 (DNA polymerase iota): 50.2 µM
IC50 [2]: > 200 µM
IC50 [3]: > 200 µM
GI50 (A549): 52.5 µM
GI50 (NUGC-3): 54.7 µM
GI50 at 72 h [4]: > 200 µM
